What is called IC50 is the concentration at which inhibition is half-maximal. Broadly, the fraction unbound is free concentration divided by total concentration. A high value points to weak binding. One may read the inhibition as the share of the control response that was lost under treatment. Higher therefore signals a strong effect.

Data set [1] addresses T1, Inward rectifier potassium channel 13 (Homo sapiens, UniProt O60928).
T1 sequence (O60928 whole entry): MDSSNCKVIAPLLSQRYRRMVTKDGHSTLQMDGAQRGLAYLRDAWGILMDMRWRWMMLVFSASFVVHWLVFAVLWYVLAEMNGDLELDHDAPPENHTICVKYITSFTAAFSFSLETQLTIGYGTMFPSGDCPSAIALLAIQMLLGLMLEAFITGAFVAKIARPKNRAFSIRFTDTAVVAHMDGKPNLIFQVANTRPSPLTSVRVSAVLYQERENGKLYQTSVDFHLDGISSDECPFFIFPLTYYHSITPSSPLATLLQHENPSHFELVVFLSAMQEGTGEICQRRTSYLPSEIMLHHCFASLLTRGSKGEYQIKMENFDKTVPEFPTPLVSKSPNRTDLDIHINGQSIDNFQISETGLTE
Nature of the data set: Inhibition of Kir7.1 (unknown origin).

Data set [2] concerns Rattus norvegicus. Nature of the data set: Antihypertensive activity in […] rat model assessed as increase in diuresis at 10 mg/kg, po qd measured on day 1 post dose relative to control. In kind it is functional. In a few lines:
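Spontaneously hypertensive rats dosed orally once daily for 3 days at 3, 10 and 30 mg/kg (reference diuretic at 25 mg/kg); 24 h urine output on day 1 expressed as fold increase over vehicle-treated rats; n = 5 per group.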

The target in data set [3] is T2, ATP-sensitive inward rectifier potassium channel 1 (Homo sapiens, UniProt P48048).
T2 sequence (P48048 whole entry): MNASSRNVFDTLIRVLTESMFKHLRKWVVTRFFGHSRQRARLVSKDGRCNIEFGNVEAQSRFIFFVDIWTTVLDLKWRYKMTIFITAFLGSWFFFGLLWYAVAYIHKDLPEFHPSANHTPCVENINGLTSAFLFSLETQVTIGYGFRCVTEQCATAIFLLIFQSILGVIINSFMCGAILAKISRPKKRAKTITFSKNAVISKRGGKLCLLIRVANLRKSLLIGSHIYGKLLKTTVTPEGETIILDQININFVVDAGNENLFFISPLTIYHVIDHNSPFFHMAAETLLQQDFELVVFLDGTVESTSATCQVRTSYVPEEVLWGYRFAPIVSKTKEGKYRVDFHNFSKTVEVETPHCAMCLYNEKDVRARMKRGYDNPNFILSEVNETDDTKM
The data set is described as follows: Inhibition of human ROMK expressed in CHO cells after 6 mins at -70 mV holding potential by electrophysiology method. In kind it is cell-based.

Data set [4] is described as follows: Unbound fraction in rat plasma. In kind it is ADME, cell-free.
The target in data set [5] is Somatostatin receptor type 2 (Homo sapiens, UniProt P30874). The data set is described as follows: Inhibition of Somatostatin receptor type 2 (unknown origin) at 10 uM by radioligand binding assay relative to control. The method in brief:
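Run within a 115-assay off-target panel of enzyme and radioligand binding assays. Inhibition of somatostatin sst2 ligand binding was recorded at a single concentration of 10 μM.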

Data set [6] in a line: Dose normalized AUC in Sprague-Dawley rat at 2 mg/kg, po. In kind it is ADME, organism-based. As to conditions: in vivo.
For data set [7], the target named is Cytochrome P450 3A4 (Homo sapiens, UniProt P08684). Nature of the data set: Inhibition of CYP3A4 (unknown origin). It is filed as ADME.

Structures are written as SMILES. Bounds are passed on as bounds.

Sequence of Cytochrome P450 3A4 (P08684 whole entry): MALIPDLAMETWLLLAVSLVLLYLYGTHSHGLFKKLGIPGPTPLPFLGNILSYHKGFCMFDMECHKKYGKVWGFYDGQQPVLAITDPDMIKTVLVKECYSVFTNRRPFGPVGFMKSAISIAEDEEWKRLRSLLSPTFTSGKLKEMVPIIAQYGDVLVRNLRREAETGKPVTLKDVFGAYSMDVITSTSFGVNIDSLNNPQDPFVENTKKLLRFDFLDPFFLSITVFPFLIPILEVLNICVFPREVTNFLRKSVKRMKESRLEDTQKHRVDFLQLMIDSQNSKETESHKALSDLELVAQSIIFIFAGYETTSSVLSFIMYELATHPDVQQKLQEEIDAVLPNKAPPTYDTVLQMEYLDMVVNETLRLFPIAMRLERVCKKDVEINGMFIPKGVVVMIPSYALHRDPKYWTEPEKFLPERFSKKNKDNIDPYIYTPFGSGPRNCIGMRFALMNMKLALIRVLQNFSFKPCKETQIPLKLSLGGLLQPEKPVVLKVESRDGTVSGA
Sequence of Somatostatin receptor type 2 (P30874 whole entry): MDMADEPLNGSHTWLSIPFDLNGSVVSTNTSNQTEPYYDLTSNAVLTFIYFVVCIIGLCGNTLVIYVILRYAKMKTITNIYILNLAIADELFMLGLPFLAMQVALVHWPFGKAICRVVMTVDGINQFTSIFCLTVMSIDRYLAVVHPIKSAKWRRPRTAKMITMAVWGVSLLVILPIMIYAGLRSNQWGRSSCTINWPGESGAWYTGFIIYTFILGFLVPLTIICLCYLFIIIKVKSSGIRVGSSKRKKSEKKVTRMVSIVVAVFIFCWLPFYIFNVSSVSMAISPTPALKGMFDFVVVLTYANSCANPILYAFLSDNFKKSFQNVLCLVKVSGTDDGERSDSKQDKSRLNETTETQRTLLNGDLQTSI

For the compound `Cc1c([C@@H]2CN3CCN(C(=O)Cc4ccc(-n5cnnn5)cn4)C[C@H]3CO2)ccc(F)c1C#N`, the IC50 in data set [1] was more than 100 µM; in data set [3] it was 0.073 µM; in data set [7], more than 50 µM. In addition, the “fold change (FC)” value in data set [2] was determined as 1.6. In data set [4], this compound registered a fraction unbound of 0.48. In data set [5], this compound displayed an inhibition of more than 50%. In addition, the AUC/dose in data set [6] turned out to be 0.79 µM·kg·h/mg.

Source of the values: ChEMBL document CHEMBL3868612, “Discovery of a potent and selective ROMK inhibitor with improved pharmacokinetic properties based on an octahydropyrazino[2,1-c][1,4]oxazine scaffold” (Bioorg Med Chem Lett, 2016).
